Screening results from PubChem.
In the library only some 4% were active in any assay of this set; here they are far more common.
Cardio protect = modulators protecting cardiomyocytes from myocardial damage; H9c2 cardiomyocytes, H2O2 injury protection, ATPLite, 2 h; protection from H2O2 cell death, % at 20 µM; hit rate 0.63% among 360,000;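 active = compounds giving at least 50% protection of heart cells from peroxide-induced death in the single-dose screen, raw or plate-pattern-corrected value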;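 also: 0% = DMSO wells with peroxide and 100% = DMSO wells without peroxide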
iPSC survival up = hiPSC single-cell survival enhancement. ATPlite luminescence; 100% = ROCK inhibitor wells, 0% = DMSO. survival enhancement, % at 20 µM. hit rate 0.044% among 360,000. AID 602274; in the data active = survival enhancement above about 18%;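 also: cells exposed to compounds for 16 hours before the ATP read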
FAS TE block = blocks the thioesterase domain of human fatty acid synthase; P49327; recombinant FAS-TE, OMFH fluorogenic substrate, fluorescence endpoint; inhibition, % at 15 µM; hit rate 0.67% among 360,000; AID 602261;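 active = compounds whose normalised, plate-corrected inhibition of enzyme fluorescence in the single-dose primary screen is 50% or more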;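 also: 0% = DMSO with enzyme and 100% = substrate without enzyme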
Target sequence (P49327 whole entry, looked up, the tested form may be a part): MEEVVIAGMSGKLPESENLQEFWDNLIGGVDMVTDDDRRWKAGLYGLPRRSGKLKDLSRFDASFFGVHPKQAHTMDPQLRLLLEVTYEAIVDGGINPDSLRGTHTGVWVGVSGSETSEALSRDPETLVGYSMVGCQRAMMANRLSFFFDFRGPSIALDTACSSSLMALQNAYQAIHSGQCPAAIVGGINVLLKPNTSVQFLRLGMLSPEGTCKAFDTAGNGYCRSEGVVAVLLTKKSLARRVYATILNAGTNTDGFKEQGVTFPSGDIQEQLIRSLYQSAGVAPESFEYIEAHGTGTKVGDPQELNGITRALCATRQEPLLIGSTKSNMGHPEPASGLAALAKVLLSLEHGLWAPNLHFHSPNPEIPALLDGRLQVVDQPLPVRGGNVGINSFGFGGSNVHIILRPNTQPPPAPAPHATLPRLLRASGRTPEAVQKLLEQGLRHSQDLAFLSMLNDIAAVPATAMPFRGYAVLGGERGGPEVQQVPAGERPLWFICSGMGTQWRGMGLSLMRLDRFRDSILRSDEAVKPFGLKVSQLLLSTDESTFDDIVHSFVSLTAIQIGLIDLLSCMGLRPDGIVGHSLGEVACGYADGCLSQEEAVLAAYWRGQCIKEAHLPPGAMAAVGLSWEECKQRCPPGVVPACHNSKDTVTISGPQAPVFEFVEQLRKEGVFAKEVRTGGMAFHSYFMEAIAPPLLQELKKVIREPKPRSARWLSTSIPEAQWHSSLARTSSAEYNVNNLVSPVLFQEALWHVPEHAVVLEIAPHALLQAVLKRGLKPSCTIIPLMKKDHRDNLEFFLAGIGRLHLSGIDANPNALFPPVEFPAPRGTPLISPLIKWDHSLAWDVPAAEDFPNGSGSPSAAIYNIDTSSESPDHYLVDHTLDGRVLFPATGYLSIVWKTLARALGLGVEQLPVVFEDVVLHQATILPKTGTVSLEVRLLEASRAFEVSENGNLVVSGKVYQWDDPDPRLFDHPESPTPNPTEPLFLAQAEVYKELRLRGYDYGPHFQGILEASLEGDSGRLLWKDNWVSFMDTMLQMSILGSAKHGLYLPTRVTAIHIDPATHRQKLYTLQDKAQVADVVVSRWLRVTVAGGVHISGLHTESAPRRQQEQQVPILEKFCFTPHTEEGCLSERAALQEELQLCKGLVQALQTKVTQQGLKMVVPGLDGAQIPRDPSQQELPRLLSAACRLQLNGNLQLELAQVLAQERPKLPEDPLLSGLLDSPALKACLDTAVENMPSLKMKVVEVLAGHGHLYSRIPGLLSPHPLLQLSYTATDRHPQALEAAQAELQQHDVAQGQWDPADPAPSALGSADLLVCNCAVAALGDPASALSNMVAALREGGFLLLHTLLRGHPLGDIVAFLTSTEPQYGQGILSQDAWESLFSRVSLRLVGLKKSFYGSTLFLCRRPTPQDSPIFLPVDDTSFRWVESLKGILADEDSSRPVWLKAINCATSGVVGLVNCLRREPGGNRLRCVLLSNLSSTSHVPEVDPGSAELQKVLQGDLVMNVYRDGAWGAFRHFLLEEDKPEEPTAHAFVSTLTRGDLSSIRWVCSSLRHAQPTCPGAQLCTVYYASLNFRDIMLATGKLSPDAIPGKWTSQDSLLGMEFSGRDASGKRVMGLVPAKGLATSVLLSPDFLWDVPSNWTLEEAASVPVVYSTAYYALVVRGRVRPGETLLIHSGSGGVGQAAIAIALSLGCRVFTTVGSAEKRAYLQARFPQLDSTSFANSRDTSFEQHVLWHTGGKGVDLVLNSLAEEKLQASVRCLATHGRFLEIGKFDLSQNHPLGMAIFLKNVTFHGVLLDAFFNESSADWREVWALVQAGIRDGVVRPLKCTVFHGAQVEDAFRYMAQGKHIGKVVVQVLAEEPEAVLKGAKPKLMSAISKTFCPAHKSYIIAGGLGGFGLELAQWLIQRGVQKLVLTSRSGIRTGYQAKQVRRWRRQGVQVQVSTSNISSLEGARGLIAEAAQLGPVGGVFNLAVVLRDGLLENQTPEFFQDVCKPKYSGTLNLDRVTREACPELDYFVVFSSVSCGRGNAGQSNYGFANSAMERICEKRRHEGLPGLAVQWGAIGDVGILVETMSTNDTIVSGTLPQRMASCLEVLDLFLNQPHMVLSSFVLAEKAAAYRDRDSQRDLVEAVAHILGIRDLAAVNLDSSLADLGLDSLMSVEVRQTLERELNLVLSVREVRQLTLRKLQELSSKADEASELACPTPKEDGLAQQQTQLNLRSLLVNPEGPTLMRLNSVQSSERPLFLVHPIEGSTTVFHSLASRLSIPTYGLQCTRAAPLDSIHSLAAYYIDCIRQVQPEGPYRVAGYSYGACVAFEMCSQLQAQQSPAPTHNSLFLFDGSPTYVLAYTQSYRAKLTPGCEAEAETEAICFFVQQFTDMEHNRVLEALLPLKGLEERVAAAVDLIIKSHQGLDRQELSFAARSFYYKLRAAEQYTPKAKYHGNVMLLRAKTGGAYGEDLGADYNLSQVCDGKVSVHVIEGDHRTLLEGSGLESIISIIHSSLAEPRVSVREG
Arrestin-AP2 inh = human beta-arrestin and AP2 interaction inhibition; FITC-arrestin peptide / GST-AP2 beads, flow cytometry; AP2 beta2 appendage carries R879A mutation; inhibition, % at 10 µM; hit rate 0.31% among 340,000;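 active = inhibition above a set limit, near 3 SD of compounds lacking own fluorescence, cut at about 54% in these data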;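 also: plate controls were DMSO wells for no effect and 5 µM unlabelled arrestin peptide for full effect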
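System: GST-AP2 R879A glutathione beads. Medium: PBS with 0.05% Tween 20 and 0.1% BSA. Also added: FITC-arrestin peptide, 50 nM. Incubation: 12 min plus 1 h, RT. Measured by: high-throughput flow cytometry of beads, ex 488, em 535 nm. Evaluation: percent drop in bead-associated FITC signal.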
NR3A LBD binder = NR3A (human) ligand-binding domain modulation. NR3A LBD differential scanning fluorimetry, Tm shift; 0% = protein alone, 100% = glycine-bound protein. Tm shift relative to glycine control, % at 25 µM. hit rate 2.5% among 340,000. AID 1259313;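 active = melting temperature shift of at least 10% of the positive control shift, at one fixed dose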
SENP1 FRET inh = inhibitors of human SENP1 SUMO protease catalytic domain; Q9P0U3; recombinant SENP1 catalytic domain, CyPet-SUMO1-YPet FRET cleavage; inhibition, % at 10 µM; hit rate 0.21% among 360,000; AID 624204;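 active = inhibition at least 30% at 10 µM, raw YFP signal under a set limit, fluorescence ratio 0.5 to 1.5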;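 also: 0% = enzyme with DMSO and 100% = no enzyme wells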
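Test system: hSENP1 catalytic domain, recombinant; Amount: 20 pM final SENP1 enzyme; Medium: Tris pH 8 buffer plus EDTA, NaCl, BME, BSA, NP40, catalase; Schedule: 50 min enzyme reaction, room temperature, light-protected; Technique: FRET fluorescence in CFP and YFP emission channels; Controls: no-enzyme wells low, DMSO-plus-enzyme wells high control.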
Active calls of the source: *; · = no result given.

SMILES	Cardio protect	iPSC survival up	FAS TE block	Arrestin-AP2 inh	NR3A LBD binder	SENP1 FRET inh
C/C(=N\NC(=O)CCc1c[nH]c2ccccc12)c1ccc([N+](=O)[O-])cc1	-11	0	10	3	22*	2
COCCNC(=O)CCC(=O)NNc1nc2ccccc2c2nc(-c3ccccc3)nn12	10	0	-1	14	-1	1
Cc1cc(N/N=C/c2ccc(O)cc2)c2cccc(C)c2n1	-15	-1	-3	-3	12*	-41
S=C(Nc1ccccc1)Nc1ccc(Cl)cc1Cl	10	4	-9	11	3	2
COc1ccccc1NC(=O)/C=C/c1cc([N+](=O)[O-])ccc1OC(F)F	-9	0	4	-5	0	2
Cc1ccc(CN(C(=O)CNC(=O)c2cccs2)C(C(=O)NCC2CCCO2)c2ccccc2)cc1 (configuration not stated)	91*	-1	5	8	0	1
COc1cc(/C=N/NC(=O)c2ccc(=O)[nH]n2)ccc1O	-1	2	-7	25	-3	1
CS(=O)(=O)Nc1cccc(-c2ccc3nncn3c2)c1	-1	-2	-6	·	·	0
CN(C(=O)Cn1nc(C(=O)O)c2ccccc2c1=O)C1(C#N)CCCCC1	57*	-1	-9	9	1	2
COC(=O)c1ccc(N2C(c3ccsc3)=Cc3cc4c(cc3C2CC(=O)c2ccco2)OCO4)cc1 (configuration not stated)	·	-1	32	·	·	-6
CC1CCCCC12NC(=O)N(CC(=O)N(C)Cc1nc3ccccc3c(=O)[nH]1)C2=O (configuration not stated)	34	0	-6	19	0	-2
CC(C)(C)NC(=O)CN(c1cccc([N+](=O)[O-])c1)S(=O)(=O)c1ccccc1	3	0	4	23	-1	2
COc1ccc(-c2oc3c(c2C#CCCCCO)C(OCCO)CC3)cc1 (configuration not stated)	·	0	-7	·	·	-18
COc1ccc(NC(=O)/C(C#N)=C\c2cc(C)n(-c3ccc(Oc4ccc([N+](=O)[O-])cn4)cc3)c2C)cc1	-10	4	3	2	-4	-1
COc1cc(C(=O)Nc2cccc(-c3nnc(-c4ccco4)o3)c2)ccc1OC(C)=O	79*	0	7	5	-5	2
CSc1ccc(Cn2c(C)c(C(=O)NCc3ccco3)sc2=O)cc1	2	-1	1	·	·	-6
CCOC(=O)N1CCN(CC(=O)c2ccc3c(c2)CCN3C(C)=O)CC1	14	3	-4	0	2	-18
CCOC(=O)c1ccc(NC(=S)NCCC2=CCCCC2)cc1	-8	0	20	7	13*	1
CN(C)CC(C(=O)c1ccccc1)c1ccccc1 (configuration not stated)	-32	-6	-3	12	-2	1
CCOc1ccc(Nc2cc(C)c3ccccc3n2)cc1	-4	-1	11	-2	22*	-1
O=C(Nc1ccc2[nH]ncc2c1)C1CCC1	5	2	-32	-16	1	-4
O=C(NCc1ccccc1)C(c1cc2ccccc2o1)n1c(=O)c(-c2ccco2)nc2ccccc21 (configuration not stated)	·	·	·	·	·	-56
Cc1ccc(C)c(NC(=O)c2cc(-c3cc(C)ccc3O)n[nH]2)c1	-11	0	-6	-5	15*	2
CC1(C(=O)NS(=O)(=O)c2ccc(C#N)cc2)CCN1C(=O)Cc1ccc(-c2ccccc2)cc1 (configuration not stated)	2	-2	16	·	·	3
CCCCNS(=O)(=O)c1ccc2nc(SCC(N)=O)[nH]c2c1	-3	0	-2	-1	2	-4
SMILES	Cardio protect	iPSC survival up	FAS TE block	Arrestin-AP2 inh	NR3A LBD binder	SENP1 FRET inh
COc1ccc(C(=O)COC(=O)CNC(=O)c2ccc(OC)cc2)cc1	0	0	-1	6	11*	3
CCCCC[C@@H](C)N1C[C@H](COCc2ccccc2)Oc2cc(N3CCC[C@H]3CO)ccc2S1(=O)=O	·	0	3	·	·	0
O=C(Nc1ccc2oc(=O)ccc2c1)c1ccc(-c2cccc([N+](=O)[O-])c2)o1	29	0	12	7	35*	2
COc1cccc(NC(=O)C(Sc2nnc(Nc3ccccc3C)s2)c2ccccc2)c1 (configuration not stated)	-4	0	21	-1	11*	1
O=C(OCc1cc(=O)n2ccsc2n1)c1ccc(O)cc1O	64*	0	-5	-4	1	2
Cc1ccc(Cl)cc1-c1cc(C(=O)N2CCc3ccccc3C2)[nH]n1	-2	-2	27	·	·	-1
Cn1c(N/N=C/c2c[nH]c3ccccc23)nc2ccccc21	-6	-7	0	6	19*	-2
Cc1cc(=O)n2[nH]c(N)c(N=Nc3ccccc3F)c2n1	27	-2	-4	5	1	2
COc1ccc(C(=O)Nc2nc3c(s2)Cc2cc(OC)ccc2-3)cc1	-12	8	0	5	11*	-38
Cc1nc(Nc2ccc(S(N)(=O)=O)cc2)sc1C(=O)Nc1ccccc1	-5	2	0	6	33*	0
CCCOC(=O)C1NC(=O)N2C(C(=O)OCCC)C(C)(C)S[C@H]12 (some centres not stated)	3	23*	-14	0	0	2
O=C(Cn1nnc(-c2ccccc2)c1COc1ccc2ccccc2c1)NCC1CC1	-5	2	9	·	·	1
COc1ccc(C(=O)O/N=C(\N)c2cccc(C)c2)cc1OC	-5	0	0	-17	18*	2
CC12COC3(C(=O)Nc4ccc([N+](=O)[O-])cc4)CC1CCC32C (configuration not stated)	-9	0	22	3	17*	0
COc1ccc(NS(=O)(=O)c2ccc(O)c(NC(=O)c3cc4c(C)nn(-c5ccc(F)cc5)c4s3)c2)cc1	11	1	-7	0	31*	1
